How the values were obtained:
[1] = Inhibition of IKKalpha/IKKbeta in human HEK293T cells transfected with firefly luciferase gene assessed as inhibition of TNF-alpha-stimulated NF-kappaB signalling preincubated for 1 hr followed by TNF alpha stimulation measured after 3 hrs by luciferase reporter gene assay; format: cell-based; conditions: HEK-293T
In short: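 Commercial NF-κB-driven luciferase reporter assay in HEK 293T cells stimulated with TNFα. EC50 was derived from the luminescence readout.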

[2] = Cytotoxicity against human Hs888Lu cells assessed as reduction in cell viability measured after 24 hrs by CellTiter-Glo luminescent assay; format: cell-based
In short: (§1)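 High-throughput viability screen of test agents across a panel of 22 cancerous and noncancerous human cell lines. Viability was read by CellTiter-Glo luminescence.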

HCC1599 = test: Cytotoxicity against human HCC1599 cells assessed as reduction in cell viability measured after 24 hrs by CellTiter-Glo luminescent assay; format: functional, cell-based; conditions: HCC1599, 24 h; in short: as §1
NCI-H446 = test: Cytotoxicity against human NCI-H446 cells assessed as reduction in cell viability measured after 24 hrs by CellTiter-Glo luminescent assay; format: functional, cell-based; conditions: NCI-H446, 24 h; in short: as §1
[3] = Selectivity index, ratio of IC50 for human Hs578Bst cells to EC50 for human CA46 cells measured after 24 hrs by CellTiter-Glo luminescent assay; format: toxicity; conditions: Hs578Bst cells (IC50) versus CA46 cells (EC50); in short: as §1
[4] = Selectivity index, ratio of IC50 for human Hs888Lu cells to EC50 for human SU-DHL-4 cells measured after 24 hrs by CellTiter-Glo luminescent assay; format: toxicity; conditions: Hs888Lu cells (IC50) versus SU-DHL-4 cells (EC50); in short: as §1
[5] = Selectivity index, ratio of IC50 for human Hs888Lu cells to EC50 for human CA46 cells measured after 24 hrs by CellTiter-Glo luminescent assay; format: toxicity; conditions: Hs888Lu cells (IC50) versus CA46 cells (EC50); in short: as §1
[6] = Selectivity index, ratio of IC50 for human Hs895SK cells to EC50 for human HS578T cells measured after 24 hrs by CellTiter-Glo luminescent assay; format: toxicity; conditions: Hs895SK cells (IC50) versus HS578T cells (EC50); in short: as §1

For C=C1C[C@]23C[C@@]1(O)CC[C@H]2[C@@]12C=CC(=O)[C@@](C)(C(=O)O1)[C@H]2[C@@H]3C(=O)OC, the EC50 [1] was 2600 nM, the IC50 [2] was greater than 10000 nM and the EC50 (HCC1599) was 150 nM. For the same molecule, the EC50 (NCI-H446) was 61 nM, the selectivity ratio at 24 h [3] was 500 and the selectivity ratio at 24 h [4] was 500. The selectivity ratio at 24 h [5] was 500 and the selectivity ratio at 24 h [6] was greater than 500.

Source: ChEMBL document CHEMBL4725436, “Gibberellin JRA-003: A Selective Inhibitor of Nuclear Translocation of IKKα” (ACS Med Chem Lett, 2020)
